Bioassay records deposited in PubChem BioAssay by several laboratories.
KCNQ1 block – blocks the human KCNQ1 potassium channel; CHO-K1 KCNQ1, FluxOR thallium flux fluorescence; hits give high values; B-score at 10 µM; hit rate 1.3% among 310,000; AID 2642;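 active means compounds whose thallium flux B-score, printed positive for inhibition, exceeds three library SD while starting fluorescence stays within three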;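 further: channel opened by potassium depolarization with thallium stimulus after 20 min compound exposure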
Cl transport mod – KCC2 (human) Cl- transport modulation | hit rate 2.2% among 190,000 | B-score of Tl+ flux slope (higher = more flux/activation; lower = inhibition) at 10 µM | KCC2 cells, thallium flux FluoZin-2 fluorescence | Q9H2X9;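 active means thallium flux slope and its plate-corrected score both differing from the plate sample mean at a set confidence after two filtering rounds, in either direction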;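 further: slope of fluorescence scaled to starting intensity during 10 to 20 s after thallium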
KCNK9 inh – blocks the human KCNK9 two-pore domain potassium channel. hit rate 1.2% among 310,000. AID 488922. Q9NPC2. B-score at 10 µM. HEK293 KCNK9, FluxOR thallium flux fluorescence; hits give low values;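 active means ratio B-score over 3 SD below the library mean, with starting fluorescence within 5 SD of its mean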;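 further: negative B-score means less thallium flux so channel inhibition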
Target sequence (Q9NPC2 whole entry, looked up, the tested form may be a part): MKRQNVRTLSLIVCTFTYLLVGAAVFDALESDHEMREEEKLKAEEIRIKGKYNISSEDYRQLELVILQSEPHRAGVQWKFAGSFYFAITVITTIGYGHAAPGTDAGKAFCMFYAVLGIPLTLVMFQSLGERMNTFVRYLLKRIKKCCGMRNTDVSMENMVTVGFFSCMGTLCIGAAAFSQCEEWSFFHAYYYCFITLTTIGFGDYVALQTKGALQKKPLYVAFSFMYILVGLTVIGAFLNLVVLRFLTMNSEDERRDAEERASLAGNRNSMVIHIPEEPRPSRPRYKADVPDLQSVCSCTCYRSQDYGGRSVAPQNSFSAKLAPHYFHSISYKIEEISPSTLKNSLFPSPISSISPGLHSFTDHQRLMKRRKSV
KCNQ1 act – potentiates or activates the human KCNQ1 potassium channel; AID 2648; hit rate 0.35% among 310,000; CHO-K1 KCNQ1, thallium flux FluxOR fluorescence; hits give high values; P51787; B-score at 10 µM;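 active means fluorescence ratio B-score, a plate-corrected score, at least three library SD, with initial intensity B-score within 5 SD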
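System: CHO-K1 cells stably expressing KCNQ1 / Medium: assay buffer for compound exposure, DMSO matched across wells / Reagent: thallium- and potassium-containing depolarizing buffer / Compound: one concentration, matched DMSO / Incubation: 20 min compound pretreatment at room temperature / Measured by: kinetic FluxOR fluorescence, 10 s baseline plus 110 s post-stimulus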
KCNK3 block – human KCNK3 channel inhibition, primary screen | CHO-KCNK3 thallium flux, FluxOR fluorescence; hits give low values | B-score at 10 µM | hit rate 0.84% among 340,000 | AID 602410;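 active means B-score under library mean minus 4 SD, starting fluorescence ratio at most library mean plus 5 SD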;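 further: more negative B-score means stronger inhibition of thallium flux through KCNK3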
Target sequence (O14649 whole entry, looked up): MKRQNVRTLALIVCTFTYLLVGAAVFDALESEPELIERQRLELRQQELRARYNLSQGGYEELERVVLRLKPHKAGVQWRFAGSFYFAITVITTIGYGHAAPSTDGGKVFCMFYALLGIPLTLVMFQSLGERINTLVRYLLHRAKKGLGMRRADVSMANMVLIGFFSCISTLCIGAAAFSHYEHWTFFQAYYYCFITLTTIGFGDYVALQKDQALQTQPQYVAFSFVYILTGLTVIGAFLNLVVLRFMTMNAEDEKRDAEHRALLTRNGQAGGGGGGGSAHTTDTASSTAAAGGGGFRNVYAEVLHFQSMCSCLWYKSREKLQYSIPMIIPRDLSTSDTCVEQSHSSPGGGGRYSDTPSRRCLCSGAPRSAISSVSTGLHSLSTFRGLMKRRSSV
hERG rescue – shields human hERG channel from block by proarrhythmic agents | CHO-hERG, FluxOR thallium flux, dofetilide IC70 present | activation (rescue from dofetilide block), less the hit threshold, % at 10 µM | hit rate 0.51% among 310,000 | AID 1511;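 active means activation above the mean of controls blocked by dofetilide plus 5 SD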;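 further: thallium influx through hERG after potassium depolarization seen as dye fluorescence rise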
KCC2 sec1 – KCC2 (human) modulation, secondary assay; AID 1713; HEK293-KCC2, thallium flux, FluoZin2 fluorescence; hits give high values; normalised thallium flux (F/F0 slope) at 10 µM; shares compounds with Cl transport mod; hit rate 15% among 3,700;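 active means thallium flux slope above the same plate's solvent-only control mean plus 3 SD; inconclusive means the two replicate wells disagree; inactive means no significant difference from solvent-only control wells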
KCC2 bumet counter – bumetanide-insensitive thallium flux in KCC2 cells with ouabain, counter-screen | normalized thallium flux at 10 µM | shares compounds with Cl transport mod | AID 1714 | HEK293-KCC2 + bumetanide/ouabain, thallium flux FluoZin2; hits give high values | hit rate 49% among 3,700;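 active means thallium entry rate above the same plate's blocked-transporter control wells by more than 3 SD; inconclusive means the two repeat wells disagree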;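 further: raw slope of fluorescence over initial fluorescence between 10 and 20 s after thallium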
KCC2 secondary2 – confirmation of human KCC2 transport modulators. normalized thallium flux at 10 µM. shares compounds with Cl transport mod. hit rate 23% among 3,700. HEK293-KCC2, thallium flux FluoZin2 fluorescence; actives lie on both sides; F/F0 rise rate, 10–20 s post-thallium. AID 1715;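 active means thallium flux slope more than 3 SD above or below the plate's solvent-only control mean, mostly below; inconclusive means the two repeat wells disagreed; inactive means no significant shift from solvent-only controls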
HEK counter1 – parental HEK flux effect, counter-screen; shares compounds with Cl transport mod; HEK293 parental cells, thallium flux FluoZin2, ouabain; baseline-ratio fluorescence slope, 10–20 s after thallium; thallium flux rate (normalised fluorescence) at 10 µM; hit rate 46% among 3,700; AID 1716;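 active means thallium flux rate significantly above the same plate's solvent-only control wells, beyond their mean plus 3 SD; inconclusive means the two replicate wells gave conflicting results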
KCC2 retest ouab – confirmation of human KCC2 modulators with ouabain; HEK293-KCC2, thallium flux FluoZin2 fluorescence; bidirectional: low = inhibitor, high = activator; raw Tl+ flux slope (below DMSO = inhibition, above = activation) at 10 µM; AID 1717; shares compounds with Cl transport mod; hit rate 48% among 3,700;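 active means thallium flux slope beyond 3 SD from same-plate DMSO control mean in most replicates, usually higher, sometimes lower; inconclusive means repeat tests gave conflicting results; inactive means no significant difference from controls in most replicates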;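 further: slope of initial-normalized fluorescence between seconds 10 and 20 after thallium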
HEK293 Tl flux2 – acts in parental HEK cells, second KCC2 counter-screen | AID 1718 | thallium flux slope at 10 µM | HEK293 parental, thallium flux FluoZin-2 fluorescence slope | shares compounds with Cl transport mod | hit rate 33% among 3,700;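 active means thallium flux slope above the same plate's solvent-control mean plus 3 SD in both duplicate wells; inconclusive means duplicate wells that disagreed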;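 further: run without ouabain in cells lacking the KCC2 cotransporter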
Large screens that a line does not name were inactive (follow-up assays come after a bar, where shown). Most compounds without a hit are left out; they make up all but 4.1% or so of the library.

Cn1c(N)c(C(=O)c2ccc(Cl)cc2)c(=O)n(C)c1=O	none
CCOC(=O)Cc1csc(NC(=S)NC(=O)c2cccc([N+](=O)[O-])c2)n1	Cl transport mod 9.6 | KCC2 sec1 0.014 | KCC2 bumet counter 0.034 | KCC2 secondary2 inactive | HEK counter1 0.014 | KCC2 retest ouab 0.034 | HEK293 Tl flux2 inactive
COc1cc(NC(=O)CN2C(=O)NC(CC(C)C)C2=O)cc(OC)c1OC (stereo not drawn)	none (no result: KCNQ1 block, Cl transport mod, KCNK9 inh, KCNQ1 act, hERG rescue)
COc1cnn(-c2cccc(Cl)c2)c(=O)c1Cl	none (no result: Cl transport mod)
Cc1sc2ncnc(N3CCC(C(=O)Nc4ccc(Cl)cc4Cl)CC3)c2c1C	none (no result: Cl transport mod)
Cc1nn(C)c(Cl)c1CN1CCCC(C(=O)Nc2cccc(-n3cccn3)c2)C1 (stereo not drawn)	none (no result: Cl transport mod)
Fc1ccc(CSc2nnc(Cc3sc(-c4ccccc4)nc3-c3ccccc3)o2)cc1	none
Cc1cccc(-c2nc(=S)c3c(n2Cc2ccco2)CCCC3)c1	Cl transport mod 21 | KCC2 sec1 inactive | KCC2 bumet counter 0.021 | KCC2 secondary2 inactive | HEK counter1 0.018 | KCC2 retest ouab 0.032 | HEK293 Tl flux2 0.015
Cc1ccc(-c2n[nH]c(=S)n2/N=C/c2cccn2C)cc1	Cl transport mod 5.2 | KCC2 sec1 inactive | KCC2 bumet counter 0.031 | KCC2 secondary2 inactive | HEK counter1 0.0093 | KCC2 retest ouab inactive | HEK293 Tl flux2 0.011
Cc1ccc(C(=O)N(Cc2sccc2C)C2CCS(=O)(=O)C2)cc1 (stereo not drawn)	none (no result: Cl transport mod)
Cn1cnc2c1c(=O)[nH]c(=O)n2C	none (no result: KCNK3 block) | KCC2 sec1 inactive | KCC2 bumet counter inactive | KCC2 secondary2 inactive | HEK counter1 inactive | KCC2 retest ouab inactive | HEK293 Tl flux2 inactive
CCCCNC(=O)CCc1c(C)nc2nc(-c3cc(OC)cc(OC)c3)nn2c1C	none
Cc1cc(C)n(-c2nc3sc4c(c3c(=O)[nH]2)CCCC4)n1	Cl transport mod 42, KCNQ1 act 13 (no result: KCNK3 block) | KCC2 sec1 inactive | KCC2 bumet counter 0.1 | KCC2 secondary2 0.098 | HEK counter1 0.1 | KCC2 retest ouab 0.089 | HEK293 Tl flux2 0.069
O=C(NCc1ccco1)C1CCCN(c2ncnc3c2nc2n3CCCCC2)C1 (stereo not drawn)	none (no result: Cl transport mod)
Cc1ccc(N/N=C/c2c(C)c(C#N)c(=O)n(C)c2O)cc1C	Cl transport mod -3.9 | KCC2 sec1 inactive | KCC2 bumet counter inactive | KCC2 secondary2 inactive | HEK counter1 inconclusive | KCC2 retest ouab inactive | HEK293 Tl flux2 inactive
O=[N+]([O-])c1ccccc1S(=O)(=O)c1ccccc1[N+](=O)[O-]	none (no result: Cl transport mod)
c1ccc2sc(SN3CCOCC3)nc2c1	Cl transport mod 2.8 | KCC2 sec1 inactive | KCC2 bumet counter 0.013 | KCC2 secondary2 inactive | HEK counter1 0.011 | KCC2 retest ouab inactive | HEK293 Tl flux2 inconclusive
O=C(Nn1c(O)c(C=C2N=c3ccccc3=N2)sc1=S)c1ccccc1	Cl transport mod -3.5 | KCC2 sec1 inactive | KCC2 bumet counter inactive | KCC2 secondary2 0.022 | HEK counter1 inactive | KCC2 retest ouab 0.0125 | HEK293 Tl flux2 inactive
COc1ccc(/C(C)=N/NC(=S)NCCc2ccccc2)cc1	Cl transport mod 7.7 | KCC2 sec1 inactive | KCC2 bumet counter 0.016 | KCC2 secondary2 inactive | HEK counter1 0.021 | KCC2 retest ouab inconclusive | HEK293 Tl flux2 inconclusive
CCCCc1nc(SCC(=O)Nc2cccc(Cl)c2)n[nH]1	none (no result: Cl transport mod)
C=CCNC(=S)N/N=C(\C)c1cccc(OC)c1	Cl transport mod 4.9 | KCC2 sec1 0.013 | KCC2 bumet counter 0.043 | KCC2 secondary2 inactive | HEK counter1 0.015 | KCC2 retest ouab inactive | HEK293 Tl flux2 0.012
N#CCC(=O)N/N=C/c1c2ccccc2cc2ccccc12	none (no result: Cl transport mod)
CCCn1c(NC(=S)Nc2ccccc2)nc2ccccc21	Cl transport mod 28 | KCC2 sec1 inconclusive | KCC2 bumet counter 0.018 | KCC2 secondary2 inactive | HEK counter1 0.0092 | KCC2 retest ouab 0.038 | HEK293 Tl flux2 inactive
Cc1ccc(-c2ccc(/C=N/NC(=O)c3ccccc3O)o2)cc1	Cl transport mod 61.4, KCNQ1 act 8 (no result: KCNK3 block) | KCC2 sec1 0.0197 | KCC2 bumet counter 0.0794 | KCC2 secondary2 inactive | HEK counter1 0.0406 | KCC2 retest ouab 0.0565 | HEK293 Tl flux2 0.0148
Cc1c(/C(O)=C2\C(=O)C(=O)N(CCN(C)C)C2c2ccco2)cnn1-c1ccccc1 (stereo not drawn)	none
COc1cc(CC(=O)Nc2ccc(S(=O)(=O)Nc3ncccn3)cc2)cc(OC)c1OC	Cl transport mod -4 | KCC2 sec1 inactive | KCC2 bumet counter inactive | KCC2 secondary2 inactive | HEK counter1 0.0095 | KCC2 retest ouab inactive | HEK293 Tl flux2 inactive
Cc1ccc(-c2ccc(/C=N/NC(N)=S)o2)cc1	Cl transport mod 5.05 | KCC2 sec1 inactive | KCC2 bumet counter 0.0122 | KCC2 secondary2 inactive | HEK counter1 0.0104 | KCC2 retest ouab inconclusive | HEK293 Tl flux2 inconclusive
CCCCn1c(=S)[nH]c2ccc(N3CCOCC3)cc2c1=O	Cl transport mod 12 (no result: KCNK3 block) | KCC2 sec1 0.014 | KCC2 bumet counter 0.031 | KCC2 secondary2 inactive | HEK counter1 0.03 | KCC2 retest ouab 0.032 | HEK293 Tl flux2 0.016
Cc1ccc(/C=C2\SC(=S)N(/N=C/c3cc([N+](=O)[O-])ccc3O)C2=O)o1	KCNQ1 block 6, Cl transport mod 3.8 | KCC2 sec1 inactive | KCC2 bumet counter 0.013 | KCC2 secondary2 inactive | HEK counter1 0.0096 | KCC2 retest ouab 0.028 | HEK293 Tl flux2 inactive
Cc1ccc(/C=c2\s/c(=C(/C#N)C(=O)N3CCCC3)n(Cc3ccco3)c2=O)s1	Cl transport mod 8.2 | KCC2 sec1 inactive | KCC2 bumet counter inactive | KCC2 secondary2 0.0245 | HEK counter1 inactive | KCC2 retest ouab inactive | HEK293 Tl flux2 inactive
